The source made the active and inactive calls. No cut-off for these calls is given here. Peptide text beside a SMILES is read from it.
How the values were obtained:
[1] = target: Amyloid-beta precursor protein (Homo sapiens) (UniProt P05067); assay: Inhibition of HFIP-pretreated amyloid beta (1 to 42) (unknown origin) aggregation in PBS buffer at pH 7.4 at 40 uM incubated for 48 hrs by thioflavin-T fluorescence assay
In short: (§1)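 Aβ42 pretreated with HFIP (1 mg/mL, 30 min RT, sonicated 5 min, dried to film), then diluted from 0.1% NH4OH stock to final 10 µM in PBS (50 mM sodium phosphate, 100 mM NaCl) with compound from DMSO stock (final 1% DMSO), pH 7.4. Incubated at 37 °C for 0–48 h. Aliquots were frozen at -80 °C, then mixed with 5.0 µM Th-T in 50 mM Gly-NaOH pH 8.5. Fluorescence read at ex 430/em 510 nm, buffer background subtracted; mean ± SD, n = 4.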

[2] = target: Amyloid-beta precursor protein (Homo sapiens) (UniProt P05067); assay: Inhibition of HFIP-pretreated amyloid beta (1 to 42) (unknown origin) aggregation in PBS buffer at pH 7.4 assessed as effect on fibril formation at 40 uM after 48 hrs by uranyl acetate staining based transmission electron microscopy
In short: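 HFIP-treated Aβ42 (final 10 µM) was incubated with compound (final 40 µM) in PBS containing 1% DMSO, pH 7.4, at 37 °C for 48 h. Pellets were collected by centrifugation and resuspended in distilled water. They were left on formvar-coated copper grids for 5 min, negatively stained with 2% uranyl acetate and imaged by TEM.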

[3] = test system: SH-SY5Y; assay: Neuroprotective activity against amyloid beta (1 to 42 residues) induced cytotoxicity in human SH-SY5Y cells assessed as cell viability at 10 uM after 48 hrs by MTT assay; type: functional, cell-based
In short: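 SH-SY5Y cells (ATCC) were grown in DMEM/F-12 with 10% FBS and penicillin/streptomycin at 37 °C, 5% CO2. Cells were plated at 2.0 × 10^4 per well and pre-incubated for 24 h. HFIP-treated Aβ42 (final 1 µM) and compound (final 10 µM) were added, with 0.5% DMSO and 0.01% NH4OH final. After 48 h, MTT (5 mg/mL stock) was added for 4 h, then DMSO was used for solubilization. Mean ± SD, n = 3.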

[4] = target: Amyloid-beta precursor protein (Homo sapiens) (UniProt P05067); assay: Inhibition of HFIP-pretreated amyloid beta (1 to 42) (unknown origin) aggregation in PBS buffer at pH 7.4 incubated for 48 hrs by thioflavin-T fluorescence assay; in short: as §1
[5] = test system: SH-SY5Y; assay: Cytotoxicity against human SH-SY5Y cells assessed as reduction in cell viability at 10 uM measured after 48 hrs by MTT assay; type: cell-based

Amyloid-beta precursor protein (Homo sapiens), sequence (P05067 whole entry): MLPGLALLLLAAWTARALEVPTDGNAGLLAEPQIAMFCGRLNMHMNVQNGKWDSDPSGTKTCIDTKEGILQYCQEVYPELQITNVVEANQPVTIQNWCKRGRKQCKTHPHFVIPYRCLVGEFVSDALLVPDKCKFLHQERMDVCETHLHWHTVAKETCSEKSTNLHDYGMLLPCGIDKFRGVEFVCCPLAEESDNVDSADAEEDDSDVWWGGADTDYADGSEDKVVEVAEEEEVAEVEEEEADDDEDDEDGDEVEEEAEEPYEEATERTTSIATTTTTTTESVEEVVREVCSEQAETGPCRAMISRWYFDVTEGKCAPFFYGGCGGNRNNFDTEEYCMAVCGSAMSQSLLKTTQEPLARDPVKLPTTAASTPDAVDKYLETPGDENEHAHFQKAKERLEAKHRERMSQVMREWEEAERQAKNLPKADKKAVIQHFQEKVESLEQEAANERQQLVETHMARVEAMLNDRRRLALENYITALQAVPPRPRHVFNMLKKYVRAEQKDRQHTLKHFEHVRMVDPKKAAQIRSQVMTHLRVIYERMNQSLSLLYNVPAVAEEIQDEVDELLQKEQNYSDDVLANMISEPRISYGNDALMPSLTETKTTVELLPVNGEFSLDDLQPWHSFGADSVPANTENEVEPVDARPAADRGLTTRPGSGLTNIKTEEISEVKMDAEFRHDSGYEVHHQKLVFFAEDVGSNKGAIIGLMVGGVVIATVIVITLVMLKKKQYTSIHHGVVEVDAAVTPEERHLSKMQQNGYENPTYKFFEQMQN

Structure (SMILES) | inhibition [1] | inhibition [2] | inhibition [4] | Activity [3] | Activity [5]
CC(C)C[C@H](N)C(=O)N1CCC[C@H]1C(=O)N[C@@H](Cc1ccccc1)C(=O)N[C@@H](Cc1ccccc1)C(=O)O (H-LPFF-OH) | inactive | – | – | – | –
C[C@H](NC(=O)[C@@H]1C/C=C/COc2ccc(cc2)C[C@H](NC(=O)[C@@H]2CCCN2)C(=O)N[C@@H](Cc2ccccc2)C(=O)N1)C(=O)O | Active | inactive | – | inactive | –
COC(=O)[C@@H]1C/C=C/COc2ccc(cc2)C[C@H](NC(=O)OC(C)(C)C)C(=O)N[C@@H](CC(C)C)C(=O)N1 | inactive | – | – | – | –
CC(C)C[C@H](N)C(=O)N[C@H]1Cc2ccc(cc2)OC/C=C/C[C@@H](C(=O)N[C@@H](CC(=O)O)C(=O)O)NC(=O)[C@H](Cc2ccccc2)NC1=O | Active | inactive | – | inactive | –
CC(C)C[C@H](N)C(=O)N[C@H]1Cc2ccc(cc2)OC/C=C/C[C@@H](C(=O)N[C@@H](C)C(=O)O)NC(=O)[C@H](Cc2ccccc2)NC1=O | – | inactive | Dose-dependent effect | inactive | –
CC(C)C[C@H](N)C(=O)N[C@H]1C/C=C/COc2ccc(cc2)C[C@@H](C(=O)N[C@@H](C)C(=O)O)NC(=O)[C@H](Cc2ccccc2)NC1=O | – | inactive | Dose-dependent effect | inactive | Toxic

Now from value to compound, other results behind:

inhibition [1] | inhibition [2] | inhibition [4] | Structure (SMILES) | Activity [3] | Activity [5]
Active | inactive | – | O=C(O)C[C@H](NC(=O)[C@@H]1C/C=C/COc2ccc(cc2)C[C@H](NC(=O)[C@@H]2CCCN2)C(=O)N[C@@H](Cc2ccccc2)C(=O)N1)C(=O)O | inactive | –
inactive | inactive | – | CC(C)C[C@H](N)C(=O)N[C@H](C(=O)N[C@H]1Cc2ccc(cc2)OC/C=C/C[C@@H](C(=O)O)NC(=O)[C@H](Cc2ccccc2)NC1=O)C(C)C | inactive | –
inactive | inactive | – | CC(C)[C@@H]1NC(=O)[C@@H](N)C/C=C/COc2ccc(cc2)C[C@@H](C(=O)N[C@@H](Cc2ccccc2)C(=O)N[C@@H](C)C(=O)O)NC1=O | inactive | –

— ChEMBL document CHEMBL4725385, “Design and synthesis of β-strand-fixed peptides inhibiting aggregation of amyloid β-protein” (Bioorg Med Chem, 2020)
